Results taken from article PMC2217063 (The Journal of General Physiology, 1997).
Several values for one entry are separate records, joined by “and”; a condition that tells them apart may be missing. Identical values can stand only once. Like-named read-outs stand apart in the source and are kept apart here.

Columns and labels:
Na,K-ATPase [1] = target: T1, Na,K-ATPase (Canis lupus familiaris, UniProt P50997); experiment: K- and ADP-chases of the phosphointermediate; format: biochemical, dog; settings: for ratio of interconversion rate constants, k12/k21: twin 2-pool model
Na,K-ATPase [2] = target: T1, Na,K-ATPase; experiment: Na-ATPase activity and rate constant of blank chase at 4, 17 and 27°C; format: biochemical, dog; settings: both Na-ATPase activity and rate constant of blank chase
Procedure, shortened: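 Na-ATPase measured without K+ in imidazole MOPS with Na3EGTA and NaNO3 at 40 or 400 mM, started with ATP, 4 mM final. Rate constant taken from the blank chase: decay of [γ-32P]phosphoenzyme after labelling stops, with a chase lacking ADP and K+. Both run at 4, 17 and 27°C.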

Na,K-ATPase [3] = target: T1, Na,K-ATPase; format: biochemical, dog
Na,K-ATPase [4] = target: T1, Na,K-ATPase; experiment: Na,K-ATPase activity at 37°C with different anions; format: biochemical, dog; settings: 400 mM vs 40 mM
Procedure, shortened: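 Enzyme purified from outer-medulla microsomes. […] Salts: 40 mM Na+/8 mM K+/3.5 mM Mg2+ or 400 mM Na+/80 mM K+/10 mM Mg2+. Preincubated 20 min at 37°C; started with ATP, 4 mM final.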

Na,K-ATPase [5] = settings: 0°C, different method; ref Klodos and Nørby, 1987; cited from earlier work
[6] = 500 mM Na^+, no replacement cation, nitrate, 4°C, enzyme prep. A
[7] = 45 mM Na^+, replacement cation to a sum of 500 mM, nitrate, 4°C, prep. A
[8] = 200 mM Na^+, replacement cation to a sum of 500 mM, nitrate, 4°C, prep. B

For `[Cl-].[Na+]` [NaCl], the “ratio of interconversion rate constants, k12/k21” value (Na,K-ATPase [1]; 160 mM NaCl, 4°C) was over 5 and the “ratio of interconversion rate constants, k12/k21” value (Na,K-ATPase [1]; 600 mM NaCl, 4°C) was 0.25.

For `O=[N+]([O-])[O-].[Na+]` [NaNO3], the “activation energy (ΔH) in 400 mM relative to 40 mM NaNO3” value (Na,K-ATPase [2]) was 1.3 fold and the “effect on rate constant of dephosphorylation in a blank chase” value (Na,K-ATPase [1]; 4°C, concentration increased from 40 to 400 mM) was “inhibited dephosphorylation”.

With `[Na+]` [Na^+] the “K(internal) = [ADP·E1P]/[ATP·E1]” value (Na,K-ATPase [3]; 45 mM Na^+) was about 2, the “K int in 45 mM Na^+ relative to 200 mM Na^+ in each medium” value (Na,K-ATPase [3]; 45 mM vs 200 mM Na^+) was 2.1–2.5 fold and the “K int = [ADP·E1P]/[ATP·E1]” value (Na,K-ATPase [3]; 200 mM Na^+) was 0.5–1.4. The “K int = [ADP·E1P]/[ATP·E1]” value (Na,K-ATPase [3]; 500 mM Na^+) was 0.1–0.3, the “K(internal) = [ADP·E1P]/[ATP·E1]” value (Na,K-ATPase [3]; 500 mM Na^+) was about 0.2 and the “E1P (amount of K-resistant E1P)” value (Na,K-ATPase [3]; [6]) was 95%. For the same compound, the “effect on interconversion rate constants” value (Na,K-ATPase [1]; 240 mM NaNO3 vs 30 mM NaNO3 plus 210 mM TrisNO3, 4°C) was “not affected significantly”.

For `N=C(N)NCCC[C@H](N)C(=O)O` [Arg^+, arginine^+], the “E1P (amount of K-resistant E1P)” value (Na,K-ATPase [3]; [7]) was 97% and the “E1P (amount of K-resistant E1P)” value (Na,K-ATPase [3]; [8]) was 97%.

For `Cl` [chloride], the “effect on Na,K-ATPase activity of increasing the salt concentration to 400 mM” value (Na,K-ATPase [4]) was “no effect”.

With `CNC[C@H](O)[C@@H](O)[C@H](O)[C@H](O)CO` [NMG^+, N-methylglucamine] the “E1P (amount of K-resistant E1P)” value (Na,K-ATPase [3]; 45 mM Na^+, replacement cation to a sum of 500 mM, nitrate, 4°C, prep. C) was 80% and the “E1P (amount of K-resistant E1P)” value (Na,K-ATPase [3]; 200 mM Na^+, replacement cation to a sum of 500 mM, nitrate, 4°C, prep. C) was 79%.

For `CC(=O)O` [acetate], the “effect on Na,K-ATPase activity of increasing the salt concentration to 400 mM” value (Na,K-ATPase [4]) was “no effect”.

With `O=[N+]([O-])O` [nitrate] the “amount of E1P in nitrate relative to acetate” value (Na,K-ATPase [1]; 30 mM Na^+, 250 mM Lys^+) was “sevenfold larger” and the “initial amount of E1P” value (Na,K-ATPase [1]; 280 mM anion, 30 mM Na^+, 250 mM lysine^+, 4°C, 2-pool model) was 36%.

In the case of `Nc1ncnc2c1ncn2[C@@H]1O[C@H](COP(=O)(O)OP(=O)(O)OP(=O)(O)O)[C@@H](O)[C@H]1O` [ATP, reference compound], the “k(off), rate constant of dissociation of ATP from ATP·E1” value (Na,K-ATPase [3]; [6]) is listed as 1.1 ± 0.10 s⁻¹ and 1.3 ± 0.20 s⁻¹, the “k off, rate constant of dissociation of ATP, range over all media of Table III” value (Na,K-ATPase [3]; 45-500 mM Na^+, 4°C, no correlation with [Na^+]) is listed as 0.7 to 1.9 s⁻¹ and the “rate constant of dissociation of ATP” value (Na,K-ATPase [5]) is listed as 1.5 to 3.5 s⁻¹.

For `CCN(CC)CC` [Et3N^+, triethylamine], the “E1P (amount of K-resistant E1P)” value (Na,K-ATPase [3]; [7]) was 68% and the “E1P (amount of K-resistant E1P)” value (Na,K-ATPase [3]; [8]) was 56%.
